This is an account of results in the RNAGym collection of RNA variant scans (doi:10.1101/gad.245936.114).

Variants at the floor of the assay were thinned out. Where only a bound is given, the exact number is not on record here.

To fix the notation:
B1: tRNA (parent)
chain: CUCUCGGUAGCCAAGUUGGUUUAAGGCGCAAGACUUUAAUUUAUCACUACGAAAUCUUGAGAUCGGGCGUUCGACUCGCCCCCGGGAGAUUUUUUCCUCGAGCAA

The data set covers variants of B1. Description: nonsense suppression (GFP-seq) (ratio to wild type); higher = more function; SUP4oc tRNA, yeast GFP reporter sort-seq. In a few lines: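 Sorted GFP/RFP bins of yeast were each Illumina-sequenced with a phred ≥30 cutoff; the cells held a genome-integrated ochre-suppressor tRNA variant from a library with ~3% random mutations, a galactose-driven GFP ochre reporter, and RFP. Culture was in raffinose/galactose medium containing 80 mg/L adenine. Nonsense suppression, termed GFPSEQ, is the median GFP/RFP of the bins weighted by each variant's estimated cell share per bin, relative to the unmutated parent tRNA, for variants reaching ≥100 reads and ≥30 cells.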
Consider CUCUCGGUAGCCAAGUUGGUUUAAGGCGCAAGACUUUAAUUUAUCACUACGAAAUCUUGAGAUCGGGCGUUCAACUCGCCCCCGGGAGAUUUUUUCCUCGAGCAA, for which the nonsense suppression was found to be 1.12.
Consider CUCUCGGUAGCCAAGUUGGUUUAAGGCGCAAGACUUUAAUUUAUCACUACGAAAUCUUGAGAUCGGGCGUUCAACUCGCCCCCGGGUGAUUUUUUCCUCGAGCAA, for which the nonsense suppression stood at 0.0409.
With CUCUCGGUAGCCAAGUUGGUUUAAGGCGCAAGACUUUAAUUUAUCACUACGAAAUCUUGAGAUCGGGCUUUCGACUCGCCCCCGGCAGAUUUUUUCCUCGAGCAA, the nonsense suppression came out at 0.17.
On to CUCUCGGUAGCCAAGUUGGUUUAAGGCGCAAGACUUUAAUUUAUCACUACGAAAUCUUGAGAUCGGGCGUUCAACUCGCCCCCAGGAGAUUUUUUCCUCGAGCAA, for which the nonsense suppression was 0.191.
The same measure for CUCUCGGUAGCCAAGUUGGUUUAAGGCGCAAGACUUUAAUUUAUCACUACGAAAUCUUGAGAUCGGGCGUUCAACUCGCCCCCCGGAGAUUUUUUCCUCGAGCAA: 0.361; for CUCUCGGUAGCCAAGUUGGUUUAAGGCGCAAGACUUUAAUUUAUCACUACGAAAUCUUGAGAUCGGGCGUCGGACUCGCCCCCGGGAGAUUUUUUCCUCGAGCAA: no more than 0.026; for CUCUCGGUAGCCAAGUUGGUUUAAGGCGCAAGACUUUAAUUUAUCACUACGAAAUCUUGAGAUCGGGCGUUUGACUCGCCCCCGUGAGAUUUUUUCCUCGAGCAA: 0.0294.
Under CUCUCGGUAGCCAAGUUGGUUUAAGGCGCAAGACUUUAAUUUAUCACUACGAAAUCUUGAGAUCGGGCGGUCGAUUCGCCCCCGGGAGAUUUUUUCCUCGAGCAA stands no more than 0.026; under CUCUCGGUAGCCAAGUUGGUUUAAGGCGCAAGACUUUAAUUUAUCACUACGAAAUCUUGAGAUCGGGCGAUCGACUCGCGCCCGGGAGAUUUUUUCCUCGAGCAA, no more than 0.026.
The same measure for CUCUCGGUAGCCAAGUUGGUUUAAGGCGCAAGACUUUAAUUUAUCACUACGAAAUCUUGAGAUCGGGCGAUCGACUCGCUCCCGGGAGAUUUUUUCCUCGAGCAA: no more than 0.026; for CUCUCGGUAGCCAAGUUGGUUUAAGGCGCAAGACUUUAAUUUAUCACUACGAAAUCUUGAGAUCGGGCGUUGAACUCGCCCCCGGGAGAUUUUUUCCUCGAGCAA: 0.0319; for CUCUCGGUAGCCAAGUUGGUUUAAGGCGCAAGACUUUAAUUUAUCACUACGAAAUCUUGAGAUCGGGCGGUCGACUCGCCCGCGGGAGAUUUUUUCCUCGAGCAA: no more than 0.026.
In the case of CUCUCGGUAGCCAAGUUGGUUUAAGGCGCAAGACUUUAAUUUAUCACUACGAAAUCUUGAGAUCGGGUGCUCGACUCGCCCCCGGGAGAUUUUUUCCUCGAGCAA, the nonsense suppression came out at 0.0321.
For the variant CUCUCGGUAGCCAAGUUGGUUUAAGGCGCAAGACUUUAAUUUAUCACUACGAAAUCUUGAGAUCGGGCGCUCGACUCGCCCCCGGAAGAUUUUUUCCUCGAGCAA, the nonsense suppression was no more than 0.026.
Take CUCUCGGUAGCCAAGUUGGUUUAAGGCGCAAGACUUUAAUUUAUCACUACGAAAUCUUGAGAUCGGGCGUUAGACUCGCCCCCGCGAGAUUUUUUCCUCGAGCAA: the nonsense suppression was no more than 0.026.
On to CUCUCGGUAGCCAAGUUGGUUUAAGGCGCAAGACUUUAAUUUAUCACUACGAAAUCUUGAGAUCGGGCGUUCAACUCGCCCCCGGGAAAUUUUUUCCUCGAGCAA, for which the nonsense suppression is 0.0281.
In the case of CUCUCGGUAGCCAAGUUGGUUUAAGGCGCAAGACUUUAAUUUAUCACUACGAAAUCUUGAGAUCGGGCGUUCAACUCGCCCCCGGGAUAUUUUUUCCUCGAGCAA, the nonsense suppression was determined as 0.0757.
For the variant CUCUCGGUAGCCAAGUUGGUUUAAGGCGCAAGACUUUAAUUUAUCACUACGAAAUCUUGAGAUCGGGCAUUCGACUCGCCCGCGGGAGAUUUUUUCCUCGAGCAA, the nonsense suppression is no more than 0.026.
For CUCUCGGUAGCCAAGUUGGUUUAAGGCGCAAGACUUUAAUUUAUCACUACGAAAUCUUGAGAUCGGGUGUCCGACUCGCCCCCGGGAGAUUUUUUCCUCGAGCAA, the nonsense suppression was 0.0274.
Turning to CUCUCGGUAGCCAAGUUGGUUUAAGGCGCAAGACUUUAAUUUAUCACUACGAAAUCUUGAGAUCGGGCGAUCGACGCGCCCCCGGGAGAUUUUUUCCUCGAGCAA, the nonsense suppression is 0.183.
The same measure for CUCUCGGUAGCCAAGUUGGUUUAAGGCGCAAGACUUUAAUUUAUCACUACGAAAUCUUGAGAUCGGGCCUUCGACUCGCCCCCGGGAGGUUUUUUCCUCGAGCAA: no more than 0.026; for CUCUCGGUAGCCAAGUUGGUUUAAGGCGCAAGACUUUAAUUUAUCACUACGAAAUCUUGAGAUCGGGCGUUCGGAUCGCCCCCGGCAGAUUUUUUCCUCGAGCAA: no more than 0.026; for CUCUCGGUAGCCAAGUUGGUUUAAGGCGCAAGACUUUAAUUUAUCACUACGAAAUCUUGAGAUCGGGCGUUCGCCUCGUCCCCGGGAGAUUUUUUCCUCGAGCAA: 0.037.
On to CUCUCGGUAGCCAAGUUGGUUUAAGGCGCAAGACUUUAAUUUAUCACUACGAAAUCUUGAGAUCGGGCGCUCGACUCACCCCCGGGAGAUUUUUUCCUCGAGCAA, for which the nonsense suppression amounted to 0.0308.
With CUCUCGGUAGCCAAGUUGGUUUAAGGCGCAAGACUUUAAUUUAUCACUACGAAAUCUUGAGAUCGGGCGUUCUACUCGCCUCCGGGAGAUUUUUUCCUCGAGCAA, the nonsense suppression was found to be 0.0263.
The same measure for CUCUCGGUAGCCAAGUUGGUUUAAGGCGCAAGACUUUAAUUUAUCACUACGAAAUCUUGAGAUCGGGCGUUCGCCUCGCCUCCGGGAGAUUUUUUCCUCGAGCAA: no more than 0.026; for CUCUCGGUAGCCAAGUUGGUUUAAGGCGCAAGACUUUAAUUUAUCACUACGAAAUCUUGAGAUCGGGCGUUUCACUCGGCCCCGGGAGAUUUUUUCCUCGAGCAA: no more than 0.026.
